Results on six compounds are retold here after ChEMBL document CHEMBL1921703 (Eur J Med Chem, 2011).

Series [1] has as its system Plasma. The experiment in a line: AUC (0 to t) in Kunming mouse plasma at dose equivalent to 10 mg/kg, iv of naproxen administered as single dose. In kind it is ADME, organism-based. Set-up: dose 10 mg/kg, route intravenous. The following applies: in vivo.
For series [2], the system named is Kidney. The experiment in a line: Drug uptake in Kunming mouse kidney assessed as naproxen level at dose equivalent to 10 mg/kg, iv of naproxen administered as single dose measured by HPLC analysis. Type of series: ADME, organism-based. On the set-up: dose 10 mg/kg, route intravenous. Conditions: in vivo; call rule not given here.
Series [3] concerns Heart. The experiment in a line: Drug uptake in Kunming mouse heart assessed as naproxen level at dose equivalent to 10 mg/kg, iv of naproxen administered as single dose measured by HPLC analysis. The following applies: in vivo. Type of series: ADME, organism-based. Set-up: dose 10 mg/kg, route intravenous.
For series [4], the system named is Muscle tissue. The experiment in a line: Drug uptake in Kunming mouse muscle assessed as naproxen level at dose equivalent to 10 mg/kg, iv of naproxen administered as single dose measured by HPLC analysis. In kind it is ADME, organism-based. The following applies: in vivo. Set-up: dose 10 mg/kg, route intravenous.
Series [5] concerns Liver. Kind of series: Drug uptake in Kunming mouse liver assessed as naproxen level at dose equivalent to 10 mg/kg, iv of naproxen administered as single dose measured by HPLC analysis. In kind it is ADME, organism-based. Set-up: dose 10 mg/kg, route intravenous. The following applies: in vivo.
The subject of series [6] is Brain. Kind of series: AUC (0 to t) in Kunming mouse brain at dose equivalent to 10 mg/kg, iv of naproxen administered as single dose. On the set-up: dose 10 mg/kg, route intravenous. In kind it is ADME, organism-based. The following applies: in vivo.
The test system of series [7] is Plasma. The experiment in a line: Prodrug conversion in Kunming mouse plasma assessed as compound hydrolysis to naproxen at dose equivalent to 10 mg/kg, iv of naproxen measured by HPLC analysis. Conditions: in vivo. Type of series: ADME, organism-based. On the set-up: dose 10 mg/kg, route intravenous.
The subject of series [8] is Brain. The experiment in a line: Prodrug conversion in mouse brain homogenate assessed as naproxen release at 250 uM/mL by HPLC analysis. In kind it is ADME, tissue-based. Conditions: in vitro, TDE = time-dependent effect. The essentials: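 Prodrugs were incubated at 37 °C for up to 90 min in mouse brain homogenate (1:5 w/v in pH 7.4 phosphate buffer). […] Peak areas were normalised to the reference prodrug peak at 15 min, SD n = 3.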

Series [9] in a line: Metabolic stability in mouse plasma assessed as half life at 250 umol/mL by HPLC analysis. In kind it is ADME, cell-free. The essentials: (§1)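 Mouse plasma, diluted with two volumes of water, or brain homogenate (1:5 w/v in cold pH 7.4 phosphate buffer) was spiked with methanol stock (1:4 v/v) and incubated at 37 °C. Aliquots taken at 0–90 min were quenched with acetonitrile and centrifuged. Remaining prodrug was measured by HPLC-UV at 238 nm. Rate constant came from ln(peak area) regression against time, and half-life followed from it.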

A short description of series [10]: Metabolic stability in mouse brain homogenate assessed as half life at 250 umol/mL by HPLC analysis. Type of series: ADME, tissue-based. Summed up: as §1
Series [11] deals with Brain. Kind of series: Metabolic stability in mouse brain homogenate assessed as first order rate constant of compound disappearance at 250 umol/mL by HPLC analysis. In kind it is ADME, tissue-based. Summed up:
as §1

For series [12], the system named is Plasma. Kind of series: Metabolic stability in mouse plasma assessed as first order rate constant of compound disappearance at 250 umol/mL by HPLC analysis. Type of series: ADME, cell-free. Summed up: as §1
Series [13] is described as follows: Chemical stability of the compound in phosphate buffer at pH 7.4 assessed as half life at 250 umol/mL by HPLC analysis. Type of series: physicochemical. Summed up:
(§2)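 Each compound, added as methanol stock, was incubated in phosphate buffer at pH 2.5, 5.0, 7.4 or 8.0 (1:4 v/v) at 37 °C. Samples were taken at 0, 1, 3, 6, 12 and 24 h. Remaining ester was measured by HPLC-UV at 238 nm on C18 with methanol-water 80:20. The pseudo-first-order rate constant came from linear regression of ln(peak area) against time, and half-life followed from it.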

Series [14] in a line: Chemical stability of the compound in phosphate buffer at pH 8.0 assessed as half life at 250 umol/mL by HPLC analysis. Type of series: physicochemical. The essentials: as §2
The nature of series [15]: Chemical stability of the compound in phosphate buffer at pH 5 assessed as half life at 250 umol/mL by HPLC analysis. In kind it is physicochemical. Summed up:
as §2

A short description of series [16]: Chemical stability of the compound in phosphate buffer at pH 2.5 assessed as half life at 250 umol/mL by HPLC analysis. In kind it is physicochemical. Summed up:
as §2

A short description of series [17]: Chemical stability of the compound in phosphate buffer at pH 8.0 assessed as first order rate constant of compound disappearance at 250 umol/mL by HPLC analysis. Type of series: physicochemical. Summed up:
as §2

Series [18] is described as follows: Chemical stability of the compound in phosphate buffer at pH 7.4 assessed as first order rate constant of compound disappearance at 250 umol/mL by HPLC analysis. Type of series: physicochemical. The essentials:
as §2

A short description of series [19]: Chemical stability of the compound in phosphate buffer at pH 2.5 assessed as first order rate constant of compound disappearance at 250 umol/mL by HPLC analysis. In kind it is physicochemical. Summed up: as §2
Series [20] in a line: Chemical stability of the compound in phosphate buffer at pH 5 assessed as first order rate constant of compound disappearance at 250 umol/mL by HPLC analysis. In kind it is physicochemical. The essentials:
as §2

Series [21] can be described thus: in vivo. Conditions: Kunming, mouse, brain, iv, 10 mg/kg.
Series [22] is described as follows: in vivo. The following applies: Kunming, mouse, brain, iv, 10 mg/kg. This is another data set of the same source.
A short description of series [23]: in vivo. Conditions: Kunming, mouse, brain, iv, 10 mg/kg. This is another data set of the same source.

Turning to `COc1ccc2cc([C@H](C)C(=O)OC[C@H]3O[C@H](O)[C@H](O)[C@@H](O)[C@@H]3O)ccc2c1`, the AUCt in [1] turned out to be 10353.27 µg/min/mL; in [6], 3930.87 µg·min/g. Also, the Drug uptake entry in series [2], in series [3], in series [4] and in [5] was “Active” in each case. The results for the Drug metabolism result in [7] and in series [8] were “Active” and “tde”, respectively. Besides, the half-life (as a rule, the time in which the quantity being followed falls by half) at 250 umol/mL is 88.6 min in series [9]; 101 min in series [10]; 4.75 days in series [13]; 1430 min in [14]; 6420 min in series [15]; 3200 min in series [16]. Further, the Activity in series [11] was found to be 0.683 ×10⁻² /min; in series [12], 0.782 ×10⁻² /min; in series [17] it was 2.91 ×10⁻² /hr; in series [18], 0.607 ×10⁻² /hr; in series [19], 1.3 ×10⁻² /hr; in series [20], 0.645 ×10⁻² /hr.
In the case of `COc1ccc2cc([C@H](C)C(=O)OCC/C(SSCc3ccccc3)=C(\C)N(C)C=O)ccc2c1`, the results for the AUCt in [1] and in [6] were 8834.7 µg/min/mL and 3307.75 µg·min/g, respectively. For the same compound, the Drug uptake entry in series [2], in series [3], in series [4] and in [5] was “Active” in each case. Moreover, the Drug metabolism entry in [7] is on record as “Active”; in series [8], “tde”. Moreover, the half-life at 250 umol/mL in series [9] is 59.2 min; in series [10], 25.1 min; in series [13], 2.6 days; in [14] it was 2030 min; in series [15], 1480 min; in series [16] it was 822 min. Further, the Activity in series [11] is reported as 2.76 ×10⁻² /min; in series [12], 1.17 ×10⁻² /min; in [17], 2.05 ×10⁻² /hr; in [18], 1.11 ×10⁻² /hr; in series [19], 5.05 ×10⁻² /hr; in series [20], 2.81 ×10⁻² /hr.
Take `COc1ccc2cc([C@H](C)C(=O)OCC/C(SSCc3ccccc3)=C(\C)N(C=O)CC(=O)OC[C@H]3O[C@H](O)[C@H](O)[C@@H](O)[C@@H]3O)ccc2c1`: the AUCt in series [1] is 13348.87 µg/min/mL; in [6] it was 5669.45 µg·min/g. Further, the Drug uptake result in series [2], in [3], in [4] and in [5] was “Active” each time. For the same compound, the Drug metabolism entry is given as “Active” in [7] and “tde” in series [8]. The half-life at 250 umol/mL in [9] is 45.3 min; in [10], 18.7 min; in [13], 1.25 days; in [14], 1170 min; in series [15], 1450 min; in series [16] it was 1220 min. The Activity turned out to be 3.71 ×10⁻² /min in [11]; 1.53 ×10⁻² /min in series [12]; 3.56 ×10⁻² /hr in [17]; 2.3 ×10⁻² /hr in [18]; 3.39 ×10⁻² /hr in series [19]; 2.87 ×10⁻² /hr in [20].
Regarding `COc1ccc2cc([C@H](C)C(=O)OCC/C(SSC(C)C)=C(\C)N(C=O)CC(=O)OC[C@H]3O[C@H](O)[C@H](O)[C@@H](O)[C@@H]3O)ccc2c1`, the AUCt in [1] was 16185.44 µg/min/mL; in [6], 6140.77 µg·min/g. The Drug uptake entry in [2], in [3], in series [4] and in [5] was “Active” each time. Besides, the Drug metabolism entry in series [7] is on record as “Active”; in [8], “tde”. Besides, the half-life at 250 umol/mL in series [9] is 47.5 min; in [10], 20.6 min; in series [13], 2.12 days; in series [14] it was 1720 min; in [15], 2040 min; in series [16], 1300 min. Also, the Activity in series [11] is listed as 3.37 ×10⁻² /min; in series [12], 1.46 ×10⁻² /min; in series [17], 2.42 ×10⁻² /hr; in series [18], 1.36 ×10⁻² /hr; in series [19] it was 3.19 ×10⁻² /hr; in [20], 2.04 ×10⁻² /hr.
For `CCSS/C(CCOC(=O)[C@@H](C)c1ccc2cc(OC)ccc2c1)=C(/C)N(C=O)CC(=O)OC[C@H]1O[C@H](O)[C@H](O)[C@@H](O)[C@@H]1O`, the AUCt in [1] stood at 12914.16 µg/min/mL; in series [6], 4716.88 µg·min/g. For the same compound, the Drug uptake result in series [2], in [3], in series [4] and in series [5] was “Active” in each case. Also, the values for the Drug metabolism entry in [7] and in series [8] were “Active” and “tde”, respectively. The half-life at 250 umol/mL in series [9] is 39.4 min; in series [10], 14.6 min; in series [13], 1.13 days; in series [14], 1500 min; in series [15], 1410 min; in [16] it was 960 min. Besides, the Activity in series [11] was 4.74 ×10⁻² /min; in series [12], 1.77 ×10⁻² /min; in series [17] it was 2.77 ×10⁻² /hr; in [18], 2.55 ×10⁻² /hr; in series [19], 4.34 ×10⁻² /hr; in [20], 2.95 ×10⁻² /hr.
Take `COc1ccc2cc([C@H](C)C(=O)O)ccc2c1` [NAPROXEN]: the AUCt in series [1] stood at 3812.35 µg/min/mL. Besides, the MRT (commonly the average time that molecules of a dose stay in the body) in series [21] is 1.41 h. Further, in [22], the Cmax (as a rule, the maximum level reached in the sampled fluid or tissue) was found to be 17100 ng/g. The Tmax (in general, the time from dosing to the highest level) in series [23] is 45 min.
